Measured values: ChEMBL document CHEMBL4308840, “Identification of the First Synthetic Allosteric Modulator of the CB2 Receptors and Evidence of Its Efficacy for Neuropathic Pain Relief” (2018)
The source made the active and inactive calls.

What was measured:
[1] = molecular target: Cannabinoid receptor 2 (Homo sapiens) (UniProt P34972); assay: Positive allosteric modulation of human CB2R expressed in CHO cell membranes assessed as increase in [3H]CP55940 binding after 60 mins by liquid scintillation spectrometric method
Cannabinoid receptor 2 (Homo sapiens), sequence (P34972 whole entry): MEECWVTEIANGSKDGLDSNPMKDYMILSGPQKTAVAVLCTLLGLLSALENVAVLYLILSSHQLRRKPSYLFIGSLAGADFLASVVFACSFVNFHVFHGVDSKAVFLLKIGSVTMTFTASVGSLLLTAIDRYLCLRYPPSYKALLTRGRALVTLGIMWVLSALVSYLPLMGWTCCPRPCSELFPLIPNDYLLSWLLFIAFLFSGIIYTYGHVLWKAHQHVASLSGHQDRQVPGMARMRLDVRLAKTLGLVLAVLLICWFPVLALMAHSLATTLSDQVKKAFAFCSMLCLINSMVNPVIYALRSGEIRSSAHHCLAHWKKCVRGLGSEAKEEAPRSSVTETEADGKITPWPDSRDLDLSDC
Procedure, shortened: (§1)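 Membranes (50 µg protein) from CHO cells stably expressing human CB1R or CB2R, incubated with 0.7 nM [3H]CP55940 in 50 mM Tris binding buffer with 0.1% BSA, pH 7.4, at 37 °C for 60 min. Vehicle 0.1% DMSO. Ended with ice-cold buffer and vacuum filtration through GF/B filters, then liquid scintillation counting. Specific binding is total minus binding with 1 µM unlabelled CP55940. Six independent experiments, each in duplicate.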

[2] = molecular target: Cannabinoid receptor 1 (Homo sapiens) (UniProt P21554); assay: Displacement of [3H]CP55940 from human CB1R expressed in CHO cell membranes at 100 nM after 60 mins by liquid scintillation spectrometric method; procedure, shortened: as §1
Cannabinoid receptor 1 (Homo sapiens), sequence (P21554 whole entry): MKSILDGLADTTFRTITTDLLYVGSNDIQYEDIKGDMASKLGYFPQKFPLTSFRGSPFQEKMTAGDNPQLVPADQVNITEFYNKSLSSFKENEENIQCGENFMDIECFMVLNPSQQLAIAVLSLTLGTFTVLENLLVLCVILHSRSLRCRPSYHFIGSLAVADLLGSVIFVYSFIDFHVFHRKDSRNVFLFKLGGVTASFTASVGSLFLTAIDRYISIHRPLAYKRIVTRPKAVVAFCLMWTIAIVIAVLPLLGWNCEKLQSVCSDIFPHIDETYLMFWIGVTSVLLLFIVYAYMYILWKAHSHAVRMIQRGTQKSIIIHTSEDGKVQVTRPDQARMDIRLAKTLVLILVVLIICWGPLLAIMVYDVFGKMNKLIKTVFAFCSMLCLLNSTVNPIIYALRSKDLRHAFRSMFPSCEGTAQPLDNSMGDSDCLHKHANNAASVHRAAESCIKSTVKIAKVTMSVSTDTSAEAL

[3] = molecular target: Cannabinoid receptor 1 (Homo sapiens) (UniProt P21554); assay: Positive allosteric modulation of human CB1R expressed in CHO cell membranes assessed as increase in [3H]CP55940 binding at 100 nM after 60 mins by liquid scintillation spectrometric method; procedure, shortened: as §1
[4] = molecular target: Cannabinoid receptor 1 (Homo sapiens) (UniProt P21554); assay: Positive allosteric modulation of human CB1R expressed in CHO cell membranes assessed as increase in [3H]CP55940 binding up to 1 uM after 60 mins by liquid scintillation spectrometric method relative to control
[5] = molecular target: Cannabinoid receptor 1 (Homo sapiens) (UniProt P21554); assay: Positive allosteric modulation of human CB1R expressed in CHO cell membranes assessed as increase in [3H]CP55940 binding at 10 uM after 60 mins by liquid scintillation spectrometric method
[6] = molecular target: Cannabinoid receptor 2 (Homo sapiens) (UniProt P34972); assay: Inhibition of [35S]GTPgammaS binding to human CB2R expressed in CHO cell membranes at 100 nM after 90 mins by liquid scintillation counting method; format: functional
Procedure, shortened: (§2)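 Membranes (1 mg/ml) from CHO cells stably expressing human CB1R or CB2R. Incubated with 0.1 nM [35S]GTPγS and 30 µM GDP in 50 mM Tris, 10 mM MgCl2, 100 mM NaCl, 0.2 mM EDTA, 1 mM DTT, pH 7.4, 0.1% DMSO, 30 °C for 90 min. Filtered on GF/B; scintillation counting. Duplicates; six experiments for CB1R, twelve for CB2R with CP55940.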

Mus musculus [7] = assay: (§3) Antinociceptive activity in CD-1 albino mouse model of oxaliplatin-induced neuropathic pain assessed as increase in licking latency at 20 mg/kg, po treated 15 mins after CB2R antagonist SR144528 treatment on day 15 post oxaliplatin treatment and measured up to 75 mins post dose by cold plate test; format: functional, organism-based
Procedure, shortened: (§4)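 Male CD-1 mice on day 15 after oxaliplatin (2.4 mg kg-1 i.p., days 1-2, 5-9, 12-14) received the selective antagonist i.p., then the oral test dose. Cold plate at 4 °C with 60 s cut-off, licking latency read 15, 30, 45, 60 and 75 min post dose. 16 mice in 2 sets; ANOVA with Bonferroni.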

[8] = molecular target: Cannabinoid receptor 2 (Homo sapiens) (UniProt P34972); assay: Stimulation of [35S]GTPgammaS binding to human CB2R expressed in CHO cell membranes at 100 nM after 90 mins by liquid scintillation counting method; format: functional; procedure, shortened: as §2
Mus musculus [9] = assay: Antinociceptive activity in CD-1 albino mouse model of oxaliplatin-induced neuropathic pain assessed as increase in licking latency at 5 to 10 mg/kg, po treated on day 15 post oxaliplatin treatment and measured at 30 to 60 mins post dose by cold plate test; format: functional, organism-based
Procedure, shortened: (§5)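 Male CD-1 mice (22–25 g) received oxaliplatin 2.4 mg kg-1 i.p. in 5% glucose on days 1-2, 5-9 and 12-14; controls got vehicle. On day 15, a single oral dose in 1% carboxymethylcellulose was given. Cold plate held at 4 °C; latency to first hind-paw licking recorded, 60 s cut-off, at 15, 30, 45, 60 and 75 min. n=16 mice over 2 sets; one-way ANOVA with Bonferroni.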

Mus musculus [10] = assay: Antinociceptive activity in CD-1 albino mouse model of oxaliplatin-induced neuropathic pain assessed as licking latency time at 20 mg/kg, po treated on day 15 post oxaliplatin treatment and measured up to 15 mins post dose by cold plate test (reference value: 9.7 +/- 0.9 secs); format: functional; procedure, shortened: as §5
[11] = molecular target: T1, Monoglyceride lipase (Homo sapiens) (UniProt Q99685); assay: Inhibition of recombinant human MAGL at <10 uM using 4-NPA as substrate after 30 mins by colorimetric method
T1 sequence (whole entry): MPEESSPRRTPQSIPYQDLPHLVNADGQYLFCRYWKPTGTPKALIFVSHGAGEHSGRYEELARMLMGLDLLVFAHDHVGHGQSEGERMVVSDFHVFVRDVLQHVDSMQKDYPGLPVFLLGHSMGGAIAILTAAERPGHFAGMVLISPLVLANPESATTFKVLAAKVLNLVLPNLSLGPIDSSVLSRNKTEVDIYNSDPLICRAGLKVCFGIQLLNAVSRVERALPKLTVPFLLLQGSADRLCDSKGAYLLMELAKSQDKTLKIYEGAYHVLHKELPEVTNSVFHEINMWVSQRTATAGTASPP
Procedure, shortened: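 Human recombinant MAGL, 11 ng/well, with 100 µM (final) 4-nitrophenylacetate in 10 mM Tris pH 7.2, 1 mM EDTA, 0.1 mg/ml BSA, at room temperature for 30 min. 4-Nitrophenol release read at 405 nm. Controls were no-compound and no-enzyme reactions.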

[12] = molecular target: Cannabinoid receptor 2 (Homo sapiens) (UniProt P34972); assay: Positive allosteric modulation of human CB2R expressed in CHO cell membranes assessed as increase in 2-AG-stimulated [35S]GTPgammaS binding at 100 nM after 90 mins by liquid scintillation counting method; format: functional; procedure, shortened: as §2
[13] = molecular target: Cannabinoid receptor 2 (Homo sapiens) (UniProt P34972); assay: Positive allosteric modulation of human CB2R expressed in CHO cell membranes assessed as decrease in [3H]CP55940 dissociation at 100 nM up to 2 hrs by liquid scintillation spectrometric method
Procedure, shortened: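 Human CB2R CHO membranes (50 µg protein) were used for [3H]CP55940 dissociation in Tris buffer with 0.1% BSA, pH 7.4, with or without 100 nM test compound. Dissociation followed 0.5–120 min at 25 °C; filtration and scintillation counting. Nonspecific binding taken with 1 µM unlabelled ligand. Four experiments in duplicate.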

[14] = molecular target: Cannabinoid receptor 1 (Homo sapiens) (UniProt P21554); assay: Allosteric modulation of human CB1R expressed in CHO cell membranes assessed as effect on CP55940-stimulated [35S]GTPgammaS binding at 100 nM after 90 mins by liquid scintillation counting method; format: functional; procedure, shortened: as §2
[15] = molecular target: Cannabinoid receptor 2 (Homo sapiens) (UniProt P34972); assay: Positive allosteric modulation of human CB2R expressed in CHO cell membranes assessed as increase in AEA-stimulated [35S]GTPgammaS binding at 100 nM after 90 mins by liquid scintillation counting method; format: functional; procedure, shortened: as §2
Mus musculus [16] = assay: Antinociceptive activity in CD-1 albino mouse model of oxaliplatin-induced neuropathic pain assessed as increase in licking latency at 20 mg/kg, po treated 15 mins after CB1R antagonist SR141716A treatment on day 15 post oxaliplatin treatment and measured up to 75 mins post dose by cold plate test; format: functional, organism-based; procedure, shortened: as §4
[17] = molecular target: Cannabinoid receptor 2 (Homo sapiens) (UniProt P34972); assay: Positive allosteric modulation of human CB2R expressed in CHO cell membranes assessed as increase in CP55940-stimulated [35S]GTPgammaS binding at 100 nM after 90 mins by liquid scintillation counting method; format: functional; procedure, shortened: as §2
Mus musculus [18] = assay: as §3, with “1 to 10” for “20”, “MAGL inhibitor trans-(1-(1-(1H-1,2,4-Triazole-1-carbonyl)piperidin-4-yl)-4-benzo[d][1,3]dioxol-5-yl)-3-(4-fluorophenyl)azetidin-2-one” for “CB2R antagonist SR144528”; format: functional
Procedure, shortened: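 Oxaliplatin model in male CD-1 mice: 2.4 mg kg-1 i.p. in 5% glucose on days 1-2, 5-9 and 12-14, tested day 15. MAGL inhibitor F 1 mg kg-1 p.o. was combined with oral test dosing, both in 1% carboxymethylcellulose. Cold plate latency at 4 °C, 60 s cut-off, read 15–75 min after dosing. 16 mice over 2 sets; ANOVA/Bonferroni; synergy by Chou-Talalay combination index.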

Mus musculus [19] = assay: Antinociceptive activity in CD-1 albino mouse model of oxaliplatin-induced neuropathic pain assessed as licking latency time at 20 mg/kg, po treated on day 15 post oxaliplatin treatment and measured at 60 mins post dose by cold plate test (reference value: 9.7 +/- 0.9 secs); format: functional; procedure, shortened: as §5

Compound	Activity [1]	inhibition [2]	Activity [3]	also measured
Cc1c(Br)c[nH]c(=O)c1NC(=O)C1CCCCCC1	inactive	Active		
Cc1ccc(NC(=O)C2CCCCCC2)c(=O)n1Cc1ccc(F)cc1	inactive	Active		
Cc1c(F)cc(NC(=O)C2CCCCCC2)c(=O)n1Cc1ccc(F)cc1	inactive		Active	
Cc1c(-c2ccccc2)cc(NC(=O)C2CCCCCC2)c(=O)n1Cc1ccc(F)cc1	inactive		Active	
Cc1c(Br)cn(Cc2ccc(F)cc2)c(=O)c1NC(=O)C1CCCCCC1	Active		Active	Activity [4]: 40%; Activity [5]: inactive; inhibition [6]: inactive; Activity (Mus musculus [7]): inactive; Activity [8]: inactive; Activity (Mus musculus [9]): Active; Time (Mus musculus [10]): 0.5 min; inhibition [11]: inactive; Activity [12]: Active; Activity [13]: Active; Activity [14]: inactive; Activity [15]: inactive; Activity (Mus musculus [16]): Active; Activity [17]: Active; CI (Mus musculus [18]): 0.2012; Time (Mus musculus [19]): 0.75 min
Cc1c(Cl)cc(NC(=O)C2CCCCCC2)c(=O)n1Cc1ccc(F)cc1	inactive	Active		
Cc1c(Br)cc(NC(=O)C2CCCCCC2)c(=O)n1Cc1ccc(F)cc1	inactive		Active	
Cc1ccn(Cc2ccc(F)cc2)c(=O)c1NC(=O)C1CCCCCC1	inactive	Active		
O=C(Nc1c(O)c(Br)cn(Cc2ccc(F)cc2)c1=O)C1CCCCCC1	Active		Active	

More lines, main results first:

Activity [1]	inhibition [2]	Activity [3]	Compound	also measured
inactive		Active	COc1ccc(-c2cn(Cc3ccc(F)cc3)c(=O)c(NC(=O)C3CCCCCC3)c2C)cc1	
inactive		Active	Cc1c(-c2ccccc2)cn(Cc2ccc(F)cc2)c(=O)c1NC(=O)C1CCCCCC1	
inactive		Active	Cc1c(Cl)cn(Cc2ccc(F)cc2)c(=O)c1NC(=O)C1CCCCCC1	
inactive		Active	COc1ccc(-c2cc(NC(=O)C3CCCCCC3)c(=O)n(Cc3ccc(F)cc3)c2C)cc1	
